Fewer inactive variants are shown than the library holds.
B1: tRNA (parent)
chain: GUUCCGUUGGCGUAAUGGUAACGCGUCUCCCUCCUAAGGAGAAGACUGCGGGUUCGAGUCCCGUACGGAACG

Variants of: B1
Assay: yeast fitness relative to wild type (ratio to wild type); higher = fitter; tRNA-Arg(CCU), competitive growth, 37 C, YPD
Summary of the method: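 Variants of the tRNA-Arg(CCU) gene were chemically synthesised with a 3% per-site mutation rate across 69 sites and placed at the native genomic locus in Saccharomyces cerevisiae. Six parallel replicates of the pooled strains were competed in YPD at 37°C for 24 hours, and gene amplicons from the start and end populations were read by 100-nucleotide paired-end sequencing. Darwinian fitness relative to wild type was derived from changes in genotype frequencies. Genotypes required ≥ 100 starting reads, and estimates < 0.5 were set to 0.5.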

Point of comparison: U19C C33G A57G C61G A69G, yeast fitness 0.65. Against it:
- G18A C29A C49U — lower, ≤ 0.5
- G17C U47G — lower, ≤ 0.5
- G17C G18C G44C U59A — lower, ≤ 0.5
- G17C A43C G51A — lower, ≤ 0.5
- G17C A42C C66U — lower, ≤ 0.5
- U19C C22A G23A C34U A57C C66U A69C — lower, ≤ 0.5
- G18U U26A G67C — lower, ≤ 0.5
- G17C G58C C62U — lower, ≤ 0.5
- G17A U28C A42C C66U — lower, ≤ 0.5
- G18C C22G G56A — lower, 0.568
- G17C C22G G52A — lower, ≤ 0.5
- G18U U26A U59C C66A A70U — lower, ≤ 0.5
- U19A C27G G63C — higher, 0.754
- G17A U32A — higher, 0.691
- G18C C29U C30U A37G C49U G67A — lower, ≤ 0.5
- G18A G25A C46U C55A — lower, ≤ 0.5
- U19A G23C C30G U47A — lower, 0.594
- U19C G38C G44C C46A — higher, 0.872
- G18C G68C — lower, 0.556
- G18A U19C A43U U59A — lower, 0.538
- G17C U35C C60U — lower, ≤ 0.5
- U19C C31G U53G U54A A57U — higher, 0.653
- G18A U26C — lower, 0.648
- G18A A37G — lower, 0.547
- U19C C22G C34G A70U — lower, ≤ 0.5
- U19C C34U A43U G52C — lower, ≤ 0.5
- G17U G25A U28G G58A C66G — lower, ≤ 0.5
- G18C G23A G25C U35C A37G A43C C55G G68A — lower, ≤ 0.5
- G18A U59A — higher, 0.76
- U19A U28C A69C — higher, 0.674
- G17A G23A C66A — higher, 0.776
- G18A U19C — higher, 0.79
- U19C C46G A65G — higher, 0.716
- G18A C29U C31A — lower, 0.575
- U19A G38C G56C — lower, ≤ 0.5
- U19C C61G — higher, 0.691
- U19A C49A U54G U59A G63C A69G — lower, ≤ 0.5
- U19A C30A A43G C49U G51U C55A — lower, 0.528
- G17U C46A — higher, 0.785
- G18A C34A — lower, ≤ 0.5
- U19C C24U — higher, 0.969
- U19C G48C C66U — higher, 0.712
- U19A C34G A57U — lower, ≤ 0.5
- U19C C60A — lower, 0.547
- U19A C30U C31A G58A G67C — lower, ≤ 0.5
- G17C A20G A57G C62U — lower, ≤ 0.5
- G18C G41C C62G — lower, ≤ 0.5
- U19C C27A C46A A70C — lower, ≤ 0.5
- G18A A21U C49A C60G A70U — lower, ≤ 0.5
- G18A U32C A69C — lower, 0.549
- G18A G25A C29G C34A — lower, ≤ 0.5
- U19A A36C G51C U59A — lower, ≤ 0.5
- U19A A20C A21G C30G A43G C55G — lower, ≤ 0.5
- G18A C24U G56A — higher, 0.674
- G18A A21C G23U U32A A42U G48C U64A — lower, 0.529
- G18C C29U C34U A36G G58C — lower, ≤ 0.5
- G17A U35G G48C C66U — lower, 0.535
- U19C C31U C33G G41A C49G U54C G63A — lower, ≤ 0.5
- G18A C33A G44A U64C — lower, ≤ 0.5
- G18C G50A — lower, 0.609
- U19A G39A — higher, 0.846
- U19A G39C — higher, 0.742
- U19C A21G U26G G48C — lower, 0.624
- G17A U19A A21C G44C — lower, ≤ 0.5
- G18A A36G A42U — higher, 0.691
- G17C A37C — lower, 0.644
- G17C U28G C29U A37C A65C — lower, ≤ 0.5
- G17A C46U U59A — lower, 0.584
- U19A G48A A65U — higher, 0.71
- G17A G56C — lower, 0.527
- G17C U53A — lower, 0.583
- G17A U19C C66U — higher, 0.665
- U19C C27G C30U — lower, 0.55
- U19A C61A — higher, 0.673
- U19A C61U — higher, 0.983
- G17C U35G — lower, 0.554
- G17C C27G U28C A65U — lower, ≤ 0.5
- G17C G41A — lower, 0.615
- G17C C24U C49U U59A — lower, 0.533
- G18C U35A A45C C62U — lower, 0.542
- G18A C22G C31U — higher, 0.682
- G18A A36C — lower, 0.503
- U19C A20U C55A — lower, ≤ 0.5
- G18A C22U C24G — lower, ≤ 0.5
- U19C C31G U35A C61A A69C — lower, 0.504
- G17C U19A C30U A36G A70G — lower, ≤ 0.5
- U19C C33A A36C C55U — lower, ≤ 0.5
- U19C C24A U47C — lower, ≤ 0.5
- G17C C22G C24A C62A A70C — lower, 0.57
- U19C C24U C30A — lower, 0.631
- G17A U28G C62G — lower, ≤ 0.5
- G18A A20U C34U A36G — lower, ≤ 0.5
- G18A C33G U53A — lower, ≤ 0.5
- U19A C31G G44C — lower, ≤ 0.5
- U19C A20U — higher, 0.941
- G17C G23U U28A C31G A65G — lower, ≤ 0.5
- U19A C30U G38C — higher, 0.694
- U19C A21G U26G C49U — higher, 0.745
- G18C U26G — lower, 0.644
- G18C U26A — lower, 0.609
- G18A G39U G48A C61G — lower, ≤ 0.5
- G18C C34G A45C C66U — higher, 0.775
- G18C C61A — lower, 0.627
- G17A U28C A42C U47A C66U — lower, ≤ 0.5
- G18A A70C — higher, 0.74
- G18A A70G — lower, 0.646
- G17C G38C A43C A69U — lower, ≤ 0.5
- G18A G25A A70G — lower, 0.54
- G18A A20U — higher, 0.721
- G18A A20G — lower, 0.613
- U19A C24G C27U C30A A36G G52C — lower, ≤ 0.5
- G17C C24G U28A C30U A65U — lower, ≤ 0.5
- U19C A40C G41C — lower, 0.594
- G17A G25C A40U — lower, 0.574
- G17C — higher, 0.7
- G17U — higher, 0.851
- U19C G48A C62A — higher, 0.91
- G18C A57U — lower, 0.555
- G17U A57G A69C — lower, ≤ 0.5
- U19A C29G U54C — lower, ≤ 0.5
- G17C C61G C66U — lower, ≤ 0.5
- U19C C49G G67U — lower, 0.599
- U19C C24U C27G G38C A57U C60A C62G — lower, ≤ 0.5
- U19A U64A — higher, 0.807
- G18A A21C U32G — lower, 0.614
- G17A G25A C34U C55G — lower, 0.532
- U19A C34G A43C — lower, 0.534
- G18A C30U A40G G68C — lower, ≤ 0.5
- U19A C27U A65U — higher, 0.717
- U19C C33G C34U U54A C66U — lower, 0.524
- G17A C33A — lower, 0.53
- G18C C24G C46A G56C G58A — lower, ≤ 0.5
- G17C C46A A65C — lower, ≤ 0.5
- U19C A36G — higher, 1.01
- G17C U28G G48A A69C — lower, ≤ 0.5
- G18A A21C C30U — lower, ≤ 0.5
- U19C C27U C33U A40C C55A A65G — lower, ≤ 0.5
- G18A C31U — higher, 0.663
- G18A C31G — higher, 0.666
- U19A C49G G56U — lower, 0.558
- G18C C31G C55G A57C — lower, ≤ 0.5
- U19A C46U C49G — higher, 1.07
- G17A C46G U54C — lower, 0.562
- U19A C30G A40C C62G C66G A69C — lower, ≤ 0.5
- G18A C31A A43G G50A A57U — lower, 0.572
- G18C C31G G44C G48C C66U — lower, ≤ 0.5
- G17A C46U A65C — higher, 0.658
- G18A U54C — lower, 0.646
- U19C A42U C46U C55G G63C — lower, ≤ 0.5
- U19C G23A C29G — lower, ≤ 0.5
- U19A C29U C55A A57C U59C — lower, ≤ 0.5
- G17C C22G C24A C62A — lower, ≤ 0.5
- G17C U47G G67A A69U — lower, 0.55
- U19A C24G C29U G52C U64G — lower, ≤ 0.5
- G18C G23A G25C A37G A43C C55G C62G — lower, ≤ 0.5
- G18A U26G A42U A65G C66G G68A — lower, ≤ 0.5
- G17C C34U C61U — lower, 0.55
- G17A G25C A65U — lower, 0.625
- G18C C34U — lower, ≤ 0.5
- U19C G25C G51C C60U A69U — lower, ≤ 0.5
- G17A C55U — higher, 0.681
- G18A U47C C62A — lower, ≤ 0.5
- G18A U19G C60U A69C — lower, ≤ 0.5
- G17A U32C A37G A69C — lower, 0.5
- U19A C27G C31U A69U — lower, ≤ 0.5
- G18C G25C U28G A42G — lower, ≤ 0.5

Reference: the RNAGym collection of RNA variant scans (doi:10.1126/science.aae0568)
